Here are results for 1 molecule from ChEMBL document CHEMBL3351942, “Rexinoids isolated from Sophora tonkinensis with a gene expression profile distinct from the synthetic rexinoid bexarotene” (J Nat Prod, 2014).

Test [1] deals with T1, Oxysterols receptor LXR-alpha (Homo sapiens) (UniProt Q13133).
T1 sequence (whole entry): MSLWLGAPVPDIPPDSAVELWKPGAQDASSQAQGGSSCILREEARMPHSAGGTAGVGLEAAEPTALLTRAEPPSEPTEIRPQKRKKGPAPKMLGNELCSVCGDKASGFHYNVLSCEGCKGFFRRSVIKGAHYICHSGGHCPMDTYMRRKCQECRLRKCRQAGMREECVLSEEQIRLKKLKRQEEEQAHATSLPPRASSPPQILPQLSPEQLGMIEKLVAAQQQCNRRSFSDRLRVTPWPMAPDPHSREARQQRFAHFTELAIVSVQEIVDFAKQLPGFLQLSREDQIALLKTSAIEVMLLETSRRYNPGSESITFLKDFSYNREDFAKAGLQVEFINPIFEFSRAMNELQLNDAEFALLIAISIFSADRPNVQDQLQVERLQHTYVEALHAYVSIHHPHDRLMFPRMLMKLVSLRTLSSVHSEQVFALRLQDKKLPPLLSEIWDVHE
Nature of the test: Activation of human LXR-alpha expressed in HEK293 cells coexpressing with pGL4.1-DR4-Luc after 24 hrs by luciferase reporter gene assay. It counts as cell-based. In general terms: In a reporter assay the amount or activity of a reporter protein is the signal.

The species entered for a further test is Homo sapiens. Nature of the test: Activation of PPARgamma/RXR heterodimer in human hepatoma cells assessed as potentiation of rosiglitazone-induced increase in ANGPTL4 mRNA level at 10 uM by quantitative RT-PCR analysis. It is filed as cell-based. Put shortly:
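HLE human hepatoma cells (DMEM, 10% FBS, 37 °C, 5% CO2) treated with or without rosiglitazone; ANGPTL4 mRNA by SYBR green qRT-PCR, β-actin-normalized delta-delta Ct, fold vs vehicle; means ± SD of three determinants, representative of three experiments.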

The subject of test [2] is F9. The experiment in a line: Activation of RAR/RXR heterodimer in mouse F9 cells assessed as increase in CYP26A1 mRNA level at 10 uM by quantitative RT-PCR analysis. It counts as cell-based. Put shortly:
(§1)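 F9 teratocarcinoma cells on 0.2% gelatin-coated dishes in DMEM/10% FBS; 24 h exposure with or without atRA (0.1 μM). CYP26A1 mRNA by qRT-PCR normalized to β-actin, fold vs vehicle; means ± SD of three determinants, one of three experiments; ANOVA/Bonferroni.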

The test system of test [3] is F9. Nature of the test: Activation of RAR/RXR heterodimer in mouse F9 cells assessed as increase in CYP26A1 mRNA level at 10 uM by quantitative RT-PCR analysis in presence of atRA. It is filed as cell-based. Put shortly: as §1
Test [4] can be described thus: Activation of LXR in mouse C2C12 cells assessed as induction of SREBP1 mRNA expression at 10 uM after 24 hrs by quantitative RT-PCR analysis. It counts as cell-based.
Test [5] can be described thus: Activation of LXR in mouse C2C12 cells assessed as induction of LPL mRNA expression at 10 uM after 24 hrs by quantitative RT-PCR analysis. It counts as cell-based.
The nature of test [6]: Activation of LXR in mouse C2C12 cells assessed as induction of ABCA1 mRNA expression at 10 uM after 24 hrs in presence of T0901317 by quantitative RT-PCR analysis. It is filed as cell-based. The method, boiled down: (§2)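 C2C12 myoblasts grown in DMEM/10% FBS, differentiated at confluence in 2% horse serum, medium changed every other day for 5 days; myotubes treated 24 h with or without T0901317 (1 μM). Total RNA, DNase-treated, oligo(dT) RT from 0.5 μg, SYBR green qPCR; normalized to β-actin (delta-delta Ct), fold over vehicle; mean ± SD of four determinants, one of two experiments.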

Test [7] in a line: Activation of LXR in mouse C2C12 cells assessed as induction of ApoE mRNA expression at 10 uM after 24 hrs in presence of T0901317 by quantitative RT-PCR analysis. It counts as cell-based. The method, boiled down:
as §2

The target of test [8] is T2, Retinoic acid receptor RXR-beta (Homo sapiens) (UniProt P28702).
T2 sequence (whole entry): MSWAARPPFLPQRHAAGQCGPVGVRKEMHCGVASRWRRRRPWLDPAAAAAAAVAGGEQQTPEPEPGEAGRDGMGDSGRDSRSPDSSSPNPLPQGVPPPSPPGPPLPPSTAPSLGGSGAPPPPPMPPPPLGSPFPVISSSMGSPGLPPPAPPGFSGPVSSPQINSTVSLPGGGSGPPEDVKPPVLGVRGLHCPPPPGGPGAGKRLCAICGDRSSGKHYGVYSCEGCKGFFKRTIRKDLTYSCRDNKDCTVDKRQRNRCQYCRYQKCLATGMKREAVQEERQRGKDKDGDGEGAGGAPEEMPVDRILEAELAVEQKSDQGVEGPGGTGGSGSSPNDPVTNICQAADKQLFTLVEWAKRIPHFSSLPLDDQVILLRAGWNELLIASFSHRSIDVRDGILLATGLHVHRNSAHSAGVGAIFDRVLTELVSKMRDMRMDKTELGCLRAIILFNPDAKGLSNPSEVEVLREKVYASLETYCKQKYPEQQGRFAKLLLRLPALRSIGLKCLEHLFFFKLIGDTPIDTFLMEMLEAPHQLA
The experiment in a line: Binding affinity to RXRbeta (unknown origin) by receptor-SRC1 cofactor complex formation assay. Put shortly: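 Ligand-dependent binding of RXR isotype to coactivator SRC-1 in an NR cofactor kit, detected with HRP-conjugated anti-RXR antibody at OD450. The full agonist CD3254 defined 100% and vehicle 0%. Efficacy was taken as maximum B/Bmax% and potency as EC50.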

Test [9] deals with T3, Peroxisome proliferator-activated receptor alpha (Homo sapiens) (UniProt Q07869).
T3 sequence (whole entry): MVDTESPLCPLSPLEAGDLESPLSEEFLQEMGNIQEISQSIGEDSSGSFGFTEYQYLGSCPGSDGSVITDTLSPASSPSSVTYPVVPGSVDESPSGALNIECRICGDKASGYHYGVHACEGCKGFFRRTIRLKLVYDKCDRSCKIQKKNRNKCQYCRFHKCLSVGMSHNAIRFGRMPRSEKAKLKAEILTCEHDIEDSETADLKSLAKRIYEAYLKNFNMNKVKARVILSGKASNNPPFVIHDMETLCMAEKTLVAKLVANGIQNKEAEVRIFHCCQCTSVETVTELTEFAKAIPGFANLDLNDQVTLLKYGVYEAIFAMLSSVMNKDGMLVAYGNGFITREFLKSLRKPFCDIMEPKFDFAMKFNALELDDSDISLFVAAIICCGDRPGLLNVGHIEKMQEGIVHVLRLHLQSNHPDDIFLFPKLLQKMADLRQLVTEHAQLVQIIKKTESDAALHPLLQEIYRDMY
Nature of the test: Activation of PPARalpha (unknown origin) by receptor-CBP cofactor complex formation assay. The method, boiled down: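 Cell-free cofactor recruitment ELISA: ligand-dependent binding of PPAR isotypes to CBP, detected by HRP-conjugated anti-PPAR antibody at OD450. Full agonists GW7647 (α), GW1929 (γ), GW501516 (δ) define 100%, vehicle 0%; efficacy as maximum B/Bmax% and potency as EC50.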

Another test relates to RAW264.7. The experiment in a line: Activation of RXR/LXR heterodimer in mouse RAW264.7 cells assessed as increase in ABCA1 protein level at 10 uM after 24 hrs in presence of T0901317 by Western blotting analysis. It is filed as cell-based.

Activity calls are given as the source filed them. The calls are words filed in the database; no cut-off is given here.

`CC(C)=CCc1cc([C@@H]2CC(=O)c3ccc(O)c(CC=C(C)C)c3O2)cc2c1OC(C(C)(C)O)C2` (stereo partly specified): the result in test [1], in [8] and in [9] was inactive. Also, the result (in the test listed under Homo sapiens; with F9 [2]; in the test on F9 [3]; in test [4]; in test [5]; in [6]) was Active. Also, the result (in test [7]; with RAW264.7) was Active.
